Active and inactive are the calls of the source. The rule behind the calls is not given here.
Assays:
[1] = target: Superoxide dismutase [Cu-Zn] (Homo sapiens) (UniProt P00441); assay: Binding affinity to human GST-SOD1 expressed in Escherichia coli Rosetta at 100 uM in presence of human plasma by reverse phase HPLC analysis; format: cell-free
How it was run: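 GST-SOD-1 fusion (final 75μM) added to 1 ml human blood plasma with compound at 100μM; shaken 60 rpm, 4°C, 24 h. Complex captured on glutathione-sepharose (4°C, 1 h), compound released with 5% TFA and quantified by C18 reverse-phase HPLC (40-100% acetonitrile/0.2% TFA gradient, 20 min). Buffer-only control taken as theoretical maximum for relative binding; GST tag alone as control.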

Homo sapiens [2] = organism: Homo sapiens; assay: Inhibition of human GST-SOD1 A4V mutant aggregation expressed in Escherichia coli Rosetta assessed as dimeric enzyme level at 75 uM by […]
Homo sapiens [3] = organism: Homo sapiens; assay: Inhibition of human GST-SOD1 A4V mutant aggregation expressed in Escherichia coli Rosetta assessed as dimeric enzyme level at 20 uM […]
How it was run: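 Metal-free SOD-1 A4V apoprotein (25μM) preincubated with increasing compound concentrations, 37°C, 15 min, then 5mM EDTA added and aggregation run 4 hrs at 37°C. Dimer measured by size exclusion chromatography peak area; percentage inhibition calculated against untreated A4V.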

Homo sapiens [4] = organism: Homo sapiens; assay: Inhibition of human GST-SOD1 A4V and N53A mutant aggregation expressed in Escherichia coli Rosetta assessed as dimeric enzyme level at 75 uM by […]
How it was run: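 Metal-free SOD-1 mutant prepared by dialysis against acetate pH 3.8/10mM EDTA, then pH 5.5/100mM NaCl; chelex-treated buffers, plastic tubes. Dimer purified on Superdex 75. Apoprotein 25μM preincubated with compound 75μM, 37°C, 15 min; aggregation started with 5mM EDTA at 37°C. Aliquots analysed by Superdex 200 gel filtration in TBS pH 7.4 (220/276 nm); dimer estimated from peak area.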

Sequence of Superoxide dismutase [Cu-Zn] (Homo sapiens) (P00441 whole entry, the tested form may be a part): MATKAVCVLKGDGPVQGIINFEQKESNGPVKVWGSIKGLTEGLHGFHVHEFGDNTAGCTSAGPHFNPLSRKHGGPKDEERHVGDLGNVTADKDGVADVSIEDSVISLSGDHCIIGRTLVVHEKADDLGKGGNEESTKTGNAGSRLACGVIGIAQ

## O=c1[nH]nc(SCc2ccccc2Cl)c(=O)[nH]1
[1]
  Activity: inactive
Homo sapiens [2]
  Activity: Active

## O=c1[nH]nc(SCc2c(F)cccc2Cl)c(=O)[nH]1
[1]
  Activity: inactive
Homo sapiens [2]
  Activity: Active

## O=c1[nH]cc(CSc2n[nH]c(=O)[nH]c2=O)c(=O)[nH]1
Homo sapiens [3]
  Activity: Active
Homo sapiens [4]
  Activity: inactive

## O=c1[nH]nc(SCc2ccccc2)c(=O)[nH]1
[1]
  Activity: inactive
Homo sapiens [3]
  Activity: Active
Homo sapiens [2]
  Activity: Active
Homo sapiens [4]
  Activity: inactive

## O=c1cc(Nc2ccc(Cl)cc2F)[nH]c(=O)[nH]1
[1]
  Activity: inactive

## O=c1cc(Nc2ccc3ccccc3c2)[nH]c(=O)[nH]1
[1]
  Activity: inactive
Homo sapiens [2]
  Activity: Active
